# From PubChem
# NR1D1 modulator: Rev-erb alpha (human) modulation | P20393 | Rev-erbα–FITC-DNA binding, fluorescence polarization, 90 min | activity, % at 10 µM | hit rate 0.79% among 370,000;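 active = activity above about 14%, limit read from the data; passing the limit was not always enough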;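 note: 0% = DMSO wells with 35 nM protein and 100% = DMSO wells with 750 nM protein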
# MsrA inhibitor: inhibits bovine methionine sulfoxide reductase A. purified bovine MsrA, absorbance read-out. AID 651718. inhibition, % at 15.5 µM. hit rate 0.75% among 360,000; in the data active = inhibition above about 4.5%;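 note: 0% = vehicle wells with enzyme and 100% = reference inhibitor wells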
# sPLA2-III inh: Inhibits HGIII-sPLA2 liposome hydrolysis, primary screen; Q9NZ20; QFRET BODIPY PC-A2 liposome hydrolysis, fluorescence; inhibition, % at 12.2 µM; hit rate 0.56% among 370,000;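 active = inhibition above mean plus 3 SD of compounds lying within the high and low control bounds, cut at about 19% in these data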;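 note: 0% = median of test compound wells and 100% = no enzyme DMSO wells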
# Target sequence (Q9NZ20 whole entry, looked up): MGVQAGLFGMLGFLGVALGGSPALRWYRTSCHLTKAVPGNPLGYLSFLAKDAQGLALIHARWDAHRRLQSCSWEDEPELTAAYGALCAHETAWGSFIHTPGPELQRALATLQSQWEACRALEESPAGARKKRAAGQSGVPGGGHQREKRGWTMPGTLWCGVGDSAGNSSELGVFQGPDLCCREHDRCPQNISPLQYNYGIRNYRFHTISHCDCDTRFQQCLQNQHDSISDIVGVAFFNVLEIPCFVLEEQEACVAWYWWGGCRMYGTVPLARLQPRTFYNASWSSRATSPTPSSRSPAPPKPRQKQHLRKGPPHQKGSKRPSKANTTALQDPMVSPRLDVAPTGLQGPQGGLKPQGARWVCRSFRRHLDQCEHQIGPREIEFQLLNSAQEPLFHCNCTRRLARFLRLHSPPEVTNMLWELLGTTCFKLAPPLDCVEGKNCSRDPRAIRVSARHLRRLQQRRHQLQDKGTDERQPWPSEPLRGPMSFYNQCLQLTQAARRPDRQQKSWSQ
# ASAP1 inh: ASAP1 ArfGAP inhibition; hit rate 0.19% among 360,000; ASAP1-stimulated ARF1 GTP hydrolysis, GDP FP detection; inhibition, % at 16.5 µM; Q9ULH1; in the data active = inhibition above about 25%;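 note: 0% = vehicle with enzyme and substrate and 100% = no enzyme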
# ARFGAP1 inh: inhibits rat ARF GTPase activating protein 1; hit rate 0.26% among 360,000; Q62848; Arfgap1-stimulated ARF1 GTP hydrolysis, GDP FP detection; AID 651572; inhibition, % at 16.5 µM;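 active = inhibition above a per-plate limit, mean inhibition of low control wells plus 3 SD, cut at about 25% in these data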;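 note: 0% = DMSO wells with enzyme and 100% = wells lacking Arfgap1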
# Target sequence (Q62848 1-136 limits assumed): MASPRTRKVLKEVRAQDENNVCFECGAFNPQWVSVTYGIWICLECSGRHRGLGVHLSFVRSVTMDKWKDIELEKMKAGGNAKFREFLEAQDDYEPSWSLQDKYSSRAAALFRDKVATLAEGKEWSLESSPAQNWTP
#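 System: truncated rat Arfgap1 GAP domain / Benchmarks: high control wells lacking Arfgap1, low control full reaction with DMSO / Times: compound-enzyme preincubation 20 min, reaction 120 min, detection 60 min, 25 °C / Repeats: one replicate per compound / Also added: human ARF1(Δ1-17)-GTP substrate / Measured by: Tracer-displacement fluorescence polarization with EDTA stop, 620/688 nm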
# bovine MsrA act: bovine methionine sulfoxide reductase A activation. purified bovine MsrA, absorbance read-out. activation, % at 10.6 µM. hit rate 0.3% among 360,000. AID 602163; in the data active = activation above about 7.5%;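 note: 0% = vehicle and 100% = reference activator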
# sPLA2 confirm: human GIII-sPLA2 inhibition, confirmation. hit rate 34% among 2,000. recombinant hGIII-sPLA2, BODIPY PC-A2 QFRET fluorescence. shares compounds with sPLA2-III inh. inhibition, % at 12.2 µM. AID 743280;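 active = mean inhibition across triplicates above the hit cutoff set in the earlier primary screen, cut at about 19% in these data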;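 note: 0% = enzyme with DMSO and 100% = DMSO wells lacking enzyme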
# 535nm interf: optically interferes with 535nm fluorescence in sPLA2 counter-screen. inhibition, % at 12.2 µM. BODIPY FL product fluorescence interference, QFRET. shares compounds with sPLA2-III inh. hit rate 8.5% among 2,000;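 active = average inhibition above the solvent-only control mean plus 3 SD, cut at about 6% in these data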;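 note: 0% = DMSO with substrate plus product and 100% = DMSO with substrate alone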
# BODIPY interf DR: interferes with 535nm fluorescence in dose response counter-screen; BODIPY FL product fluorescence interference, cell-free; 240 tested, under 10 active; shares compounds with sPLA2-III inh; AID 743455; IC50, µM;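 active = IC50 at or below 10 µM; inactive = IC50 above 10 µM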
# An asterisk follows results filed as active; nt = not tested or not shown. An excerpt weighted towards active compounds, which were near 2.7% of everything screened.
SMILES,NR1D1 modulator,MsrA inhibitor,sPLA2-III inh,ASAP1 inh,ARFGAP1 inh,bovine MsrA act,sPLA2 confirm,535nm interf,others
CCOC(=O)c1[nH]c(=S)n(-c2ccccc2)c1C(=O)OCC,3,2,25*,12,12,-5,18,0,
CCOC(=O)c1cnc(-n2[nH]c(C)c(Cc3ccccc3)c2=O)[nH]c1=O,-2,2,23*,-1,2,-4,20*,-5,
CCOc1cc(NC(=S)NCc2ccco2)c(OCC)cc1NC(=O)CC(C)C,2,1,20*,2,3,-2,11,-4,
O=C(CSc1nnc(NCc2ccccc2)s1)N1CCOCC1,2,0,27*,2,6,-10,-2,-5,
O=C(NCc1ccccn1)c1cc2c(ccc3ccccc32)oc1=O,-3,2,10,-4,10,-8,nt,nt,
COc1ccccc1C(=O)N/C(=C\c1cn(C)c2ccccc12)C(=O)NCCN1CCOCC1,-5,4,1,-8,18,-3,nt,nt,
CCCCNC(=O)CCCn1c(=S)[nH]c2cc3c(cc2c1=O)OCO3,-4,1,14,3,-4,-1,nt,nt,
CN(CC(=O)Nc1cccc(F)c1)C(=O)c1ccc(-c2ccc(Cl)cc2)o1,4,1,-23,-22,-3,-1,nt,nt,
Cc1ccc(/C=N/n2c(-c3ccco3)n[nH]c2=S)cc1,-5,2,22*,-3,2,2,12,-1,
O=C(c1ccc(F)cc1Cl)N1CCCC(c2nc(-c3cccs3)no2)C1 (stereo not drawn),-1,nt,-5,nt,nt,nt,nt,nt,
Cc1nc2c(-c3ccc(F)cc3)cnn2c(N)c1-c1ccccc1,12,2,13,-4,-7,-8,nt,nt,
COc1c(O)cc2oc(-c3ccc(O)cc3)cc(=O)c2c1O,-6,3,3,6,-1,0,nt,nt,
O=C(NCCCn1ccnc1)c1ccc(Cl)cc1,4,-1,21*,9,4,-10,-4,-6,
CCOC(=O)CC[C@@H]1CC[C@]2(CCCN(C(=O)c3cccnc3)C2)O1,1,nt,3,nt,nt,nt,nt,nt,
COc1ccc(S[C@]2(C(=O)N3CCOCC3)CC(=O)N(c3ccccc3)[C@@H]2c2ccc(OC)cc2)cc1,1,nt,-6,nt,nt,nt,nt,nt,
COC(=O)[C@]12C[C@H](CC(=O)NCc3ccc(C)o3)C(=O)N(CCc3ccc(OC)c(OC)c3)C1=C[C@H](C(C)C)O[C@@H]2C1CC1,1,nt,-16,nt,nt,nt,nt,nt,
CCOC(=O)C1(C)CCN1C(=O)Cc1ccc(OC)cc1 (stereo not drawn),5,0,25*,4,-2,-3,7,-4,
CC(=O)c1cc2c(cc1NC(=O)c1ccc(-n3nc(C)cc3C)cc1)OCO2,-6,1,6,-6,14,4,nt,nt,
N#CCC[C@H]1CC[C@]2(CCCN(C(=O)c3ccccc3)C2)O1,1,nt,19*,nt,nt,nt,0,-3,
Cc1ccc(C)c(OCc2ccc(C(=O)Nc3ccc([N+](=O)[O-])cn3)o2)c1,2,1,6,7,0,-1,nt,nt,
CCOC(=O)C(=O)NNc1ccc(F)cc1,-3,0,21*,5,-8,-11,-2,-4,
Cc1cn([C@H]2C[C@H](O)[C@@H](CNC(=O)[C@H]3CCC(=O)N3)O2)c(=O)[nH]c1=O,-7,2,4,7,6,-1,nt,nt,
COC(=O)Cn1c2ccccc2c(=O)n1C(C)C,-8,1,20*,-6,7,-11,1,1,
CSc1cccc(NC(=S)N2CCC(N(C)C3CCCC3)CC2)c1,-1,2,19*,-8,7,-3,11,-17,
CCOc1ccc(NC(=O)COC(=O)C23CC4CC(CC(C4)C2)C3)c([N+](=O)[O-])c1,-2,0,21*,0,15,-8,-10,-10,
SMILES,NR1D1 modulator,MsrA inhibitor,sPLA2-III inh,ASAP1 inh,ARFGAP1 inh,bovine MsrA act,sPLA2 confirm,535nm interf,others
CCOc1ccc(C(Nc2cccnc2)c2cc(Cl)c3cccnc3c2O)cc1 (stereo not drawn),-15,0,24*,-3,19,-4,16,3,
CC(C)(O)c1ccccc1CC[C@@H](SC1(CC(=O)O)CC1)c1cccc(/C=C/c2ccc3ccc(Cl)cc3n2)c1,-2,nt,nt,nt,nt,nt,nt,nt,
Cc1cc(C(=O)COc2ccc3ccc(=O)oc3c2)c(C)n1Cc1cccs1,9,1,21*,11,18,-2,1,-15,
CCC(=O)Nc1ccc2c(c1)C(=O)N(C)[C@@H]1CC[C@@H](CC(=O)NCc3ccc(OC)cc3)O[C@H]1CO2,-3,nt,19*,nt,nt,nt,1,-5,
Oc1c(CN2CCCCC2)ccc2cccnc12,7,1,21*,-6,-1,-1,1,-44,
CCOC(=O)NN1C(=O)c2ccccc2NC1c1ccccc1 (stereo not drawn),2,0,30*,-11,13,-5,1,-7,
NNC(=O)/C(=N/Nc1ccccc1)S(=O)(=O)c1ccc(Cl)cc1,0,1,35*,3,7,-1,47*,2,BODIPY interf DR=>122
O=C(Nc1ccc(COc2ccccc2)cc1)Oc1ccccc1N1CCOCC1,-5,0,25*,-7,-3,-2,2,-10,
c1nc(SSc2ncnc3nc[nH]c23)c2[nH]cnc2n1,0,2,8,-6,9,4,nt,nt,
Cc1ccc(C(=O)NC(=S)Nc2ccc(CN3CCCCC3)cc2)c(C)c1,-4,1,10,-6,6,2,nt,nt,
Cc1ccn(C(=O)c2ccc(NC(=O)CC(C)C)cc2)n1,-4,0,19*,2,12,-11,3,-1,
CCS(=O)(=O)Nc1ccc2c(c1)C(=O)N(C)[C@@H]1CC[C@H](CC(=O)N[C@@H]3CCN(Cc4ccccc4)C3)O[C@H]1CO2,1,nt,20*,nt,nt,nt,-1,-12,
CCOc1ccc(NC(=O)/C=C/c2ccc(OC)cc2)c([N+](=O)[O-])c1,3,1,26*,-12,2,0,-2,-5,
CC(CCC(=O)Nc1nncs1)C(=O)O (stereo not drawn),-8,0,20*,2,0,-1,0,3,
O=C(NCc1cccc(Cl)c1)C1Cc2c(-c3ccccc3)ccnc2O1 (stereo not drawn),-6,-1,-7,-6,0,-1,nt,nt,
